Experimental data published in ChEMBL document CHEMBL1155257, “Proteochemometrics mapping of the interaction space for retroviral proteases and their substrates” (Bioorg Med Chem, 2009).
Non-standard residues stand in square brackets, D forms with d. Residues, ends and D or L forms follow the SMILES beside them. Groups on a side chain read outwards from the residue. ξ: configuration not given here. *: point of attachment. Phe(4-Br) = N[C@@H](Cc1ccc(Br)cc1)C(=O)O; Phe(4-Cl) = N[C@@H](Cc1ccc(Cl)cc1)C(=O)O; Phe(4-NH2) = Nc1ccc(C[C@H](N)C(=O)O)cc1; 2Nal = N[C@@H](Cc1ccc2ccccc2c1)C(=O)O; hArg = N=C(N)NCCCC[C@H](N)C(=O)O; hPhe = N[C@@H](CCc1ccccc1)C(=O)O; Cha = N[C@@H](CC1CCCCC1)C(=O)O; Phg = N[C@H](C(=O)O)c1ccccc1; Nle = CCCC[C@H](N)C(=O)O; Dab = NCC[C@H](N)C(=O)O; Nva = CCC[C@H](N)C(=O)O; Dap = NC[C@H](N)C(=O)O; ξDab = NCCC(N)C(=O)O; ξDap = NCC(N)C(=O)O; Bn = c1ccc(C*)cc1

Experiments:
[1] = Inhibition of HIV1 HXB2 protease […], L90M mutant at 100 uM; parameters: species or system Human immunodeficiency virus 1
Method in brief: (§1)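 Mutant HIV-1 HXB2 protease clones (I84V, L90M, or I84V+L90M), 70 ng per 100 µL reaction. Buffer: 0.1 M acetic acid, 1.1 M NaCl, pH 5.0. Enzyme preincubated 10 min at 37 °C with hexapeptide (11 twofold dilutions from 100 µM). Substrate (2.25 µg) then added and reacted 30 min at 37 °C. Fluorescence read every 60 s (ex 355/em 490 nm) against a no-inhibitor control.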

[2] = molecular target: T1, Human immunodeficiency virus type 1 protease (Human immunodeficiency virus 1, UniProt Q72874, L90M); assay: Inhibition of HIV1 HXB2 protease L90M mutant at 100 uM; method in brief: as §1
[3] = Inhibition of HIV1 HXB2 protease […] mutant at 100 uM; parameters: species or system Human immunodeficiency virus 1; method in brief: as §1
[4] = molecular target: T2, Protease (Human immunodeficiency virus 1, UniProt Q9YQ12); assay: Inhibition of wild type HIV1 HXB2 protease at 100 uM
T2 sequence (Q9YQ12 whole entry): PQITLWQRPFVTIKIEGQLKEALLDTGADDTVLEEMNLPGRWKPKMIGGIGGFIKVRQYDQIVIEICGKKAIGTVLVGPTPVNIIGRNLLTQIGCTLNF

[5] = molecular target: T1, Human immunodeficiency virus type 1 protease; assay: Inhibition of HIV1 HXB2 protease L90M mutant; method in brief: as §1
[6] = Inhibition of HIV1 HXB2 protease 184V mutant; parameters: species or system Human immunodeficiency virus 1; method in brief: as §1
[7] = molecular target: T2, Protease; assay: Inhibition of wild type HIV1 HXB2 protease
Method in brief: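 HXB2 HIV-1 protease clone (35 ng per 100 µL) in 0.1 M acetic acid, 1.1 M NaCl, pH 5.0. Hexapeptide was preincubated with enzyme for 10 min at 37 °C. Substrate (2.25 µg) was then added and fluorescence (ex 355/em 490 nm) read over 30 min at 37 °C. Eleven twofold dilutions from 100 µM; 1 mM stocks in DMSO/water 1:2. Protease-plus-substrate control without inhibitor.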

[8] = Inhibition of HIV1 HXB2 protease […], L90M mutant; parameters: species or system Human immunodeficiency virus 1; method in brief: as §1

Row | SMILES | Ki [1] | Ki [2] | Ki [3] | Ki [4] | Ki [5] | Ki [6] | Ki [7] | Ki [8]
1 | CC(=O)N[C@@H](Cc1ccc(O)cc1)C(=O)N[C@@H](C)C(=O)N[C@H](C(=O)N1CCC[C@H]1C(=O)NCC(=O)N[C@H](C(=O)O)[C@H](C)O)[C@H](C)O | Not Active | Not Active | Not Active | Not Active | – | – | – | –
2 | CC(=O)N[C@@H](C)C(=O)N[C@@H](Cc1cnc[nH]1)C(=O)N[C@@H](Cc1ccc(O)cc1)C(=O)N[C@@H](C)C(=O)N[C@H](C(=O)N[C@@H](Cc1cnc[nH]1)C(=O)O)[C@@H](C)O (Ac-AHYATH-OH) | Not Active | Not Active | Not Active | Not Active | – | – | – | –
3 | CC(=O)N[C@@H](CC(=O)O)C(=O)NCC(=O)NCC(=O)N[C@@H](C)C(=O)N[C@@H](CC(C)C)C(=O)N[C@@H](CO)C(=O)O (Ac-DGGALS-OH) | Not Active | Not Active | Not Active | Not Active | – | – | – | –
4 | CC(=O)NCC(=O)N[C@H](C(=O)N[C@@H](C)C(=O)N[C@@H](Cc1ccc(O)cc1)C(=O)N[C@@H](CO)C(=O)N[C@@H](CS)C(=O)O)[C@@H](C)O (Ac-GTAYSC-OH) | Not Active | Not Active | Not Active | Not Active | – | – | – | –
5 | CC(=O)N1CCC[C@H]1C(=O)N[C@@H](Cc1ccc(O)cc1)C(=O)N[C@@H](C)C(=O)NCC(=O)N[C@@H](C)C(=O)N[C@@H](CCC(N)=O)C(=O)O (Ac-PYAGAQ-OH) | Not Active | Not Active | Not Active | Not Active | – | – | – | –
6 | CC(=O)N[C@@H](CO)C(=O)N1CCC[C@H]1C(=O)N[C@@H](C)C(=O)N[C@H](C(=O)N[C@@H](CCC(=O)O)C(=O)N[C@@H](C)C(=O)O)[C@@H](C)O (Ac-SPATEA-OH) | Not Active | Not Active | Not Active | Not Active | – | – | – | –
7 | CC(=O)N[C@@H](CO)C(=O)N[C@H](C(=O)N[C@@H](CCCNC(=N)N)C(=O)N[C@@H](CS)C(=O)N[C@@H](CO)C(=O)N[C@@H](Cc1c[nH]c2ccccc12)C(=O)O)C(C)C (Ac-SVRCSW-OH) | Not Active | Not Active | Not Active | Not Active | – | – | – | –
8 | CC(=O)N[C@H](C(=O)N[C@@H](C)C(=O)N[C@@H](C)C(=O)NCC(=O)N[C@@H](CCCNC(=N)N)C(=O)N[C@H](C(=O)O)[C@@H](C)O)[C@@H](C)O (Ac-TAAGRT-OH) | Not Active | Not Active | Not Active | Not Active | – | – | – | –
9 | CC(=O)N[C@H](C(=O)N[C@@H](CC(N)=O)C(=O)N[C@H](C(=O)N[C@H](C(=O)N[C@@H](C)C(=O)N[C@@H](CC(=O)O)C(=O)O)[C@@H](C)O)[C@@H](C)O)[C@@H](C)O (Ac-TNTTAD-OH) | Not Active | Not Active | Not Active | Not Active | – | – | – | –
10 | CC[C@H](C)[C@H](NC(=O)[C@H](Cc1cnc[nH]1)NC(=O)[C@H](C)NC(=O)[C@H](CO)NC(=O)[C@H](CCCNC(=N)N)NC(=O)[C@@H](NC(C)=O)C(C)C)C(=O)O (Ac-VRSAHI-OH) | Not Active | Not Active | Not Active | Not Active | – | – | – | –
11 | CCC[C@H](NC(=O)[C@H](Cc1ccc(O)cc1)NC(=O)[C@H](CCCCNC(=N)N)NC(=O)[C@H](CCSC)NC(=O)[C@@H](NC(=O)[C@@H](N)Cc1ccc2ccccc2c1)C(C)C)C(=O)O (H-[2Nal]VM[hArg]Y[Nva]-OH) | – | – | – | – | 6.9 µM | 19.9 µM | 5.4 µM | 7.5 µM
12 | CCCC[C@H](NC(=O)[C@H](Cc1ccc(OCc2ccccc2)cc1)NC(=O)[C@H](Cc1ccc(N)cc1)NC(=O)[C@H](CCCCN)NC(=O)[C@H](CC1CCCCC1)NC(=O)[C@@H](N)Cc1ccc2ccccc2c1)C(=O)O (H-[2Nal][Cha]K[Phe(4-NH2)]Y(Bn)[Nle]-OH) | – | – | – | – | 9.2 µM | 31.6 µM | 24.1 µM | 56 µM
13 | CSCC[C@H](NC(=O)[C@H](CC1CCCCC1)NC(=O)[C@@H](N)Cc1ccc2ccccc2c1)C(=O)N[C@@H](CCC(=O)O)C(=O)N[C@H](C(=O)N[C@@H](CC1CCCCC1)C(=O)O)c1ccccc1 (H-[2Nal][Cha]ME[Phg][Cha]-OH) | – | – | – | – | 2.4 µM | 3.9 µM | 5.5 µM | 2.7 µM
14 | CCCC[C@H](NC(=O)[C@@H](N)Cc1ccc2ccccc2c1)C(=O)NCC[C@H](N)C(=O)N[C@@H](CCC(=O)O)C(=O)N[C@@H](CCc1ccccc1)C(=O)N[C@@H](CCC)C(=O)O (H-[Dab]([Nle-2Nal])E[hPhe][Nva]-OH) | Not Active | – | Not Active | – | 16.7 µM | – | 22 µM | –
15 | CC(C)C[C@H](NC(=O)[C@H](Cc1ccccc1)NC(=O)[C@H](CCCCNC(=N)N)NC(=O)[C@@H](N)CNC(=O)[C@H](CC1CCCCC1)NC(=O)[C@@H](N)CCc1ccccc1)C(=O)O (H-[Dap]([Cha-hPhe])[hArg]FL-OH) | Not Active | – | Not Active | – | 26.5 µM | – | 4.6 µM | –
16 | CCC[C@H](NC(=O)[C@H](Cc1ccc2ccccc2c1)NC(=O)[C@H](CCCCNC(=N)N)NC(=O)[C@@H](N)CNC(=O)[C@H](CCC)NC(=O)[C@@H](N)CCc1ccccc1)C(=O)O (H-[Dap]([Nva-hPhe])[hArg][2Nal][Nva]-OH) | – | – | – | – | 23.6 µM | 13.3 µM | 5.2 µM | 15.7 µM
17 | NC(CCNC(=O)[C@H](CC1CCCCC1)NC(=O)[C@@H](N)Cc1ccc(Cl)cc1)C(=O)N[C@@H](CCC(=O)O)C(=O)N[C@@H](Cc1ccccc1)C(=O)N[C@@H](CC1CCCCC1)C(=O)O (stereo not given in full) (H-[ξDab]([Cha-Phe(4-Cl)])EF[Cha]-OH) | Not Active | – | Not Active | – | 31.1 µM | – | 3.8 µM | –
18 | N=C(N)NCCC[C@H](NC(=O)C(N)CCNC(=O)[C@H](CC1CCCCC1)NC(=O)[C@@H](N)CCc1ccccc1)C(=O)N[C@@H](CCc1ccccc1)C(=O)N[C@@H](CC1CCCCC1)C(=O)O (stereo not given in full) (H-[ξDab]([Cha-hPhe])R[hPhe][Cha]-OH) | Not Active | – | Not Active | – | 47.4 µM | – | 2 µM | –
19 | CCC[C@H](NC(=O)[C@H](Cc1ccc2ccccc2c1)NC(=O)[C@H](CCC(=O)O)NC(=O)C(N)CNC(=O)[C@H](CC1CCCCC1)NC(=O)[C@@H](N)Cc1ccc2ccccc2c1)C(=O)O (stereo not given in full) (H-[ξDap]([Cha-2Nal])E[2Nal][Nva]-OH) | – | – | – | – | 9.7 µM | 20.7 µM | 12 µM | 20.8 µM
20 | CC(C)C[C@H](NC(=O)[C@H](Cc1ccc(Br)cc1)NC(=O)[C@H](CCC(=O)O)NC(=O)C(N)CNC(=O)[C@H](CC1CCCCC1)NC(=O)[C@@H](N)Cc1ccc(Cl)cc1)C(=O)O (stereo partly drawn) (H-[ξDap]([Cha-Phe(4-Cl)])E[Phe(4-Br)]L-OH) | – | – | – | – | 15.7 µM | 37.7 µM | 5.5 µM | 34.6 µM
